Measured values taken from ChEMBL document CHEMBL2390862, “Enmein-type diterpenoid analogs from natural kaurene-type oridonin: Synthesis and their antitumor biological evaluation” (Eur J Med Chem, 2013).

Experiments:
[1] = Cytotoxicity against human CaEs17 cells after 72 hrs by MTT assay; format: functional, cell-based; conditions: CaEs17, 72 h
Outline: (§1)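 K562, CaEs-17, Bel-7402 and MGC-803 cells in log phase seeded at 5 × 10⁴ cells/mL, incubated with or without test compounds at 37 °C, 5% CO₂; after 72 h MTT (5 mg/mL stock) added for 4 h, formazan dissolved in DMSO, OD read at 490 nm. Negative reference 0.1% DMSO, Taxol positive control. IC50 as mean ± S.D. of three independent experiments.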

[2] = test system: K562; assay: Cytotoxicity against human K562 cells after 72 hrs by MTT assay; format: functional, cell-based; conditions: K562, 72 h; outline: as §1
[3] = test system: MGC-803; assay: Cytotoxicity against human MGC803 cells after 72 hrs by MTT assay; format: functional, cell-based; conditions: MGC-803, 72 h; outline: as §1
[4] = test system: Bel-7402; assay: Cytotoxicity against human Bel7402 cells after 72 hrs by MTT assay; format: functional, cell-based; conditions: Bel-7402, 72 h; outline: as §1
[5] = test system: Bel-7402; assay: Induction of apoptosis in human Bel7402 cells after 2 days by Annexin-V/FITC-propidium iodide staining-based flow cytometry; format: functional, cell-based
[6] = test system: Bel-7402; assay: Induction of mitochondrial membrane depolarization in human Bel7402 cells assessed as normal cells at 0.6 uM after 48 hrs by JC-1 staining-based flow cytometry; format: functional
[7] = test system: Bel-7402; assay: Cell cycle arrest in human Bel7402 cells assessed as accumulation at G2/M phase at 0.6 uM after 48 hrs by propidium iodide staining-based FACS analysis (reference value: 12.60 %); format: functional
Outline: (§2)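 Bel-7402 cells seeded at 5.0 × 10³ cells/well and incubated 24 h at 37 °C, then exposed to test compound or DMSO solvent control for 48 h. Cells fixed in 70% ethanol, RNase-treated, PI-stained; DNA content of nuclei measured by flow cytometry.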

[8] = test system: Bel-7402; assay: Cell cycle arrest in human Bel7402 cells assessed as accumulation at G1 phase at 0.3 uM after 48 hrs by propidium iodide staining-based FACS analysis (reference value: 48.23 %); format: functional; outline: as §2
[9] = test system: Bel-7402; assay: Induction of apoptosis in human Bel7402 cells assessed as viable cells at 0.3 uM after 2 days by Annexin-V/FITC-propidium iodide staining-based flow cytometry (reference value: 94.1 %); format: functional; conditions: Bel-7402, 48 h, read-out: Activity
[10] = test system: Bel-7402; assay: Induction of apoptosis in human Bel7402 cells assessed as early and late apoptotic cells at 0.6 uM after 2 days by Annexin-V/FITC-propidium iodide staining-based flow cytometry (reference value: 4.8 %); format: functional
[11] = test system: Bel-7402; assay: Induction of apoptosis in human Bel7402 cells assessed as increase in caspase 3 expression after 48 hrs by Western blotting analysis; format: functional, cell-based
Outline: (§3)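 Bel-7402 cells treated with vehicle control or compound at 0.15, 0.3 or […] (so in the source). Lysates at […] protein per lane (so in the source) separated by 10% SDS-PAGE, transferred to nitrocellulose and immunoblotted, with β-actin measured as reference. Significance vs. vehicle control marked at P < 0.05 and P < 0.01.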

[12] = test system: Bel-7402; assay: Induction of apoptosis in human Bel7402 cells assessed as increase in caspase 9 expression after 48 hrs by Western blotting analysis; format: functional, cell-based; outline: as §3
[13] = test system: Bel-7402; assay: Induction of apoptosis in human Bel7402 cells assessed as reduction in Bcl2 expression after 48 hrs by Western blotting analysis; format: functional, cell-based; outline: as §3
[14] = test system: Bel-7402; assay: Cell cycle arrest in human Bel7402 cells assessed as accumulation at G1 phase at 0.6 uM after 48 hrs by propidium iodide staining-based FACS analysis (reference value: 48.23 %); format: functional; outline: as §2
[15] = test system: Bel-7402; assay: Cell cycle arrest in human Bel7402 cells assessed as accumulation at S phase at 0.15 uM after 48 hrs by propidium iodide staining-based FACS analysis (reference value: 39.17 %); format: functional; outline: as §2
[16] = test system: Bel-7402; assay: Induction of apoptosis in human Bel7402 cells at 0.6 uM after 48 hrs by propidium iodide staining-based FACS analysis (reference value: 1.67 %); format: functional; outline: as §2
[17] = test system: Bel-7402; assay: Induction of apoptosis in human Bel7402 cells assessed as early apoptotic cells at 0.3 uM after 2 days by Annexin-V/FITC-propidium iodide staining-based flow cytometry (reference value: 2.6 %); format: functional
[18] = test system: Bel-7402; assay: Induction of apoptosis in human Bel7402 cells at 0.15 uM after 48 hrs by propidium iodide staining-based FACS analysis (reference value: 1.67 %); format: functional; outline: as §2
[19] = test system: Bel-7402; assay: Induction of mitochondrial membrane depolarization in human Bel7402 cells assessed as normal cells at 0.3 uM after 48 hrs by JC-1 staining-based flow cytometry; format: functional
[20] = test system: Bel-7402; assay: Cell cycle arrest in human Bel7402 cells assessed as accumulation at G1 phase at 0.15 uM after 48 hrs by propidium iodide staining-based FACS analysis (reference value: 48.23 %); format: functional; outline: as §2
[21] = test system: Bel-7402; assay: Induction of apoptosis in human Bel7402 cells assessed as late apoptotic cells at 0.6 uM after 2 days by Annexin-V/FITC-propidium iodide staining-based flow cytometry (reference value: 2.2 %); format: functional
[22] = test system: Bel-7402; assay: Induction of apoptosis in human Bel7402 cells assessed as viable cells at 0.6 uM after 2 days by Annexin-V/FITC-propidium iodide staining-based flow cytometry (reference value: 94.1 %); format: functional; conditions: Bel-7402, 48 h, read-out: Activity
[23] = test system: Bel-7402; assay: Induction of apoptosis in human Bel7402 cells assessed as increase in cytochrome C expression after 48 hrs by Western blotting analysis; format: functional, cell-based; outline: as §3
[24] = test system: Bel-7402; assay: Induction of apoptosis in human Bel7402 cells assessed as increase in caspase 8 expression after 48 hrs by Western blotting analysis; format: functional, cell-based; outline: as §3
[25] = test system: Bel-7402; assay: Induction of apoptosis in human Bel7402 cells assessed as early apoptotic cells at 0.6 uM after 2 days by Annexin-V/FITC-propidium iodide staining-based flow cytometry (reference value: 2.6 %); format: functional
[26] = test system: Bel-7402; assay: Induction of mitochondrial membrane depolarization in human Bel7402 cells assessed as apoptotic cells after 48 hrs by JC-1 staining-based flow cytometry; format: functional, cell-based
Outline: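 In triplicate, Bel-7402 cells cultured overnight, then incubated with compound (0, 0.15, 0.3, […] as printed) or vehicle for 48 h, stained with the lipophilic cationic dye JC-1. Cells with collapsed mitochondrial membrane potential counted by flow cytometry.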

[27] = test system: Bel-7402; assay: Cell cycle arrest in human Bel7402 cells assessed as accumulation at S phase at 0.3 uM after 48 hrs by propidium iodide staining-based FACS analysis (reference value: 39.17 %); format: functional; outline: as §2
[28] = test system: Bel-7402; assay: Cell cycle arrest in human Bel7402 cells assessed as accumulation at G2/M phase at 0.15 uM after 48 hrs by propidium iodide staining-based FACS analysis (reference value: 12.60 %); format: functional; outline: as §2
[29] = test system: Bel-7402; assay: Induction of apoptosis in human Bel7402 cells assessed as necrotic cells at 0.3 uM after 2 days by Annexin-V/FITC-propidium iodide staining-based flow cytometry (reference value: 1.1 %); format: functional
[30] = test system: Bel-7402; assay: Induction of apoptosis in human Bel7402 cells assessed as early apoptotic cells at 0.15 uM after 2 days by Annexin-V/FITC-propidium iodide staining-based flow cytometry (reference value: 2.6 %); format: functional
[31] = test system: Bel-7402; assay: Induction of apoptosis in human Bel7402 cells assessed as late apoptotic cells at 0.15 uM after 2 days by Annexin-V/FITC-propidium iodide staining-based flow cytometry (reference value: 2.2 %); format: functional
[32] = test system: Bel-7402; assay: Induction of apoptosis in human Bel7402 cells assessed as necrotic cells at 0.6 uM after 2 days by Annexin-V/FITC-propidium iodide staining-based flow cytometry (reference value: 1.1 %); format: functional
[33] = test system: Bel-7402; assay: Cell cycle arrest in human Bel7402 cells assessed as accumulation at G2/M phase at 0.3 uM after 48 hrs by propidium iodide staining-based FACS analysis (reference value: 12.60 %); format: functional; outline: as §2
[34] = test system: Bel-7402; assay: Induction of apoptosis in human Bel7402 cells assessed as increase in Fas expression after 48 hrs by Western blotting analysis; format: functional, cell-based; outline: as §3
[35] = test system: Bel-7402; assay: Induction of apoptosis in human Bel7402 cells assessed as early and late apoptotic cells at 0.15 uM after 2 days by Annexin-V/FITC-propidium iodide staining-based flow cytometry (reference value: 4.8 %); format: functional
[36] = test system: Bel-7402; assay: Induction of apoptosis in human Bel7402 cells assessed as increase in Bax expression after 48 hrs by Western blotting analysis; format: functional, cell-based; outline: as §3
[37] = test system: Bel-7402; assay: Induction of apoptosis in human Bel7402 cells assessed as viable cells at 0.15 uM after 2 days by Annexin-V/FITC-propidium iodide staining-based flow cytometry (reference value: 94.1 %); format: functional; conditions: Bel-7402, 48 h, read-out: Activity
[38] = test system: Bel-7402; assay: Induction of apoptosis in human Bel7402 cells assessed as early and late apoptotic cells at 0.3 uM after 2 days by Annexin-V/FITC-propidium iodide staining-based flow cytometry (reference value: 4.8 %); format: functional
[39] = test system: Bel-7402; assay: Cell cycle arrest in human Bel7402 cells assessed as accumulation at S phase at 0.6 uM after 48 hrs by propidium iodide staining-based FACS analysis (reference value: 39.17 %).; format: functional; outline: as §2
[40] = test system: Bel-7402; assay: Induction of apoptosis in human Bel7402 cells assessed as necrotic cells at 0.15 uM after 2 days by Annexin-V/FITC-propidium iodide staining-based flow cytometry (reference value: 1.1 %); format: functional
[41] = test system: Bel-7402; assay: Induction of apoptosis in human Bel7402 cells assessed as late apoptotic cells at 0.3 uM after 2 days by Annexin-V/FITC-propidium iodide staining-based flow cytometry (reference value: 2.2 %); format: functional
[42] = test system: Bel-7402; assay: Induction of apoptosis in human Bel7402 cells at 0.3 uM after 48 hrs by propidium iodide staining-based FACS analysis (reference value: 1.67 %); format: functional; outline: as §2

C=C1C(=O)[C@@]23C(=O)O[C@H]4CCC(C)(C)[C@H]5[C@H](O)OC[C@@]45[C@@H]2CC[C@@H]1[C@H]3OC(C)=O
IC50 [1]: 1590 nM
IC50 [2]: 1110 nM
IC50 [3]: 1990 nM
IC50 [4]: 1970 nM

C=C1C(=O)[C@@]23C(=O)O[C@H]4CCC(C)(C)[C@H]5[C@H](O)OC[C@@]45[C@@H]2CC[C@@H]1[C@H]3OC(=O)CC
IC50 [1]: 1210 nM
IC50 [2]: 1020 nM
IC50 [3]: 1560 nM
IC50 [4]: 1530 nM

C=C1C(=O)[C@@]23C(=O)O[C@H]4CCC(C)(C)[C@H]5[C@H](O)OC[C@@]45[C@@H]2CC[C@@H]1[C@H]3OC(=O)c1ccc(C(F)(F)F)cc1
IC50 [1]: 760 nM
IC50 [2]: 370 nM
IC50 [3]: 960 nM
IC50 [4]: 1270 nM

C=C1C(=O)[C@@]23C(=O)O[C@H]4CCC(C)(C)[C@H]5[C@H](O)OC[C@@]45[C@@H]2CC[C@@H]1[C@H]3OC(=O)c1cc(F)c(F)c(F)c1F
IC50 [1]: 1890 nM
IC50 [2]: 1040 nM
IC50 [3]: 1240 nM
IC50 [4]: 890 nM

C=C1C(=O)[C@@]23C(=O)O[C@H]4CCC(C)(C)[C@H]5[C@H](O)OC[C@@]45[C@@H]2CC[C@@H]1[C@H]3OC(=O)c1ccc(Cl)cc1
Activity [5]: Dose-dependent effect
Activity [6]: 54.4%
Activity [7]: 28.76%
Activity [8]: 50.28%
viability at 0.3 µM [9]: 66.5%
Activity [10]: 50.5%
Activity [11]: Dose-dependent effect
Activity [12]: Dose-dependent effect
Activity [13]: Dose-dependent effect
Activity [14]: 51.07%
Activity [15]: 38.72%
Activity [16]: 31.97%
Activity [17]: 14.8%
Activity [18]: 2.07%
Activity [19]: 82.4%
Activity [20]: 46.18%
Activity [21]: 28.1%
viability at 0.6 µM [22]: 48.8%
Activity [23]: Dose-dependent effect
IC50 [1]: 280 nM
Activity [24]: Dose-dependent effect
IC50 [2]: 240 nM
Activity [25]: 22.4%
Activity [26]: Dose-dependent effect
Activity [27]: 29.24%
Activity [28]: 15.1%
Activity [29]: 0.3%
Activity [30]: 8.8%
Activity [31]: 5.5%
Activity [32]: 0.7%
Activity [33]: 20.48%
Activity [34]: Dose-dependent effect
Activity [35]: 14.3%
Activity [36]: Dose-dependent effect
viability at 0.15 µM [37]: 84.6%
IC50 [3]: 1220 nM
Activity [38]: 33.3%
IC50 [4]: 870 nM
Activity [39]: 20.17%
Activity [40]: 1%
Activity [41]: 18.5%
Activity [42]: 14.86%

C=C1C(=O)[C@@]23C(=O)O[C@H]4CCC(C)(C)[C@H]5[C@H](O)OC[C@@]45[C@@H]2CC[C@@H]1[C@H]3OC(=O)c1ccc([N+](=O)[O-])cc1
IC50 [1]: 580 nM
IC50 [2]: 260 nM
IC50 [3]: 640 nM
IC50 [4]: 1010 nM
